The values that follow come from publication PMC6554731 (Bioorganic & medicinal chemistry, 2019).

In one data set the target is T1, human Ero1α (Homo sapiens, UniProt Q96HE7, C104A/C131A/C166A).
T1 sequence (Q96HE7 22-468 C104A/C131A/C166A): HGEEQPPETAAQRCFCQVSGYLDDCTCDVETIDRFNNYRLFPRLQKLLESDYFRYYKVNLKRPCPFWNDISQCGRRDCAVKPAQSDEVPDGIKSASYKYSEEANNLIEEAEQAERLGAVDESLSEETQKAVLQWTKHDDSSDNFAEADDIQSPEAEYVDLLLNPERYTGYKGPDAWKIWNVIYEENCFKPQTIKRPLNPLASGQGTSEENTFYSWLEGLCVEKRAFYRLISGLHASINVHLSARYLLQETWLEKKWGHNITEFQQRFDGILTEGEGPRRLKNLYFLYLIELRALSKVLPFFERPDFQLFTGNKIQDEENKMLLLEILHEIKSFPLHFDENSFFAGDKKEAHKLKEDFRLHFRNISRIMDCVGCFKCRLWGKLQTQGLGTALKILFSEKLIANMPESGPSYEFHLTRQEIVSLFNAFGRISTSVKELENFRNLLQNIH
Put plainly: Amplex Red/Ero1α catalytic assay. The class given is biochemical. The essentials: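 Hyperactive His-tagged human Ero1α (residues 22–468) expressed in E. coli BL21(DE3)RIL, Ni-NTA purified, oxidised with ferricyanide, monomeric gel-filtration fraction; 0.0625 mg/mL enzyme with HRP, 25 μM Amplex Red, human PDI (18–479) substrate 0.250–0.008 mg/mL, test compound 200–0.01 μM, 50 mM sodium phosphate pH 7.4; 30 min, 37 °C; fluorescence Ex 530/Em 590; two experiments in triplicate.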

A further data set can be described thus: Solubility observations. Format: physicochemical.
Data set [1] concerns U266 cells. The data set is described as follows: Western blot analysis of ER stress markers. The conditions noted are these: U266, 2, 4 and 8 h. Format: cell-based. The procedure, abridged: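 U266 lysates taken after 2, 4 and 8 h with DMSO or test compound, run on 8–10% SDS-PAGE and transferred to PVDF. Membranes blocked 1 h at room temperature in 5% milk/TBST, probed overnight at 4 °C for p-eIF2α, ATF4, ATF6 and β-actin, then HRP secondary for 1 h. Chemiluminescent detection; n=3 independent assays.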

The next data set deals with normal PBMCs. Put plainly: Cell death in normal PBMCs. Format: cell-based. The conditions noted are these: data not shown.
The test system of data set [2] is U266 cells. The data set is described as follows: Annexin V/propidium iodide double-staining assay. The conditions noted are these: 25 μM, 18 h. The class given is cell-based. The essentials: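 U266 cells exposed to DMSO vehicle or 25 μM test compound for 18 h, then washed in ice-cold PBS and stained with Annexin V-FITC/PI in binding buffer for 15 min at 37 °C in the dark. Flow cytometry counted at least 10,000 cells per sample. Means ± SD from three independent experiments.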

The subject of a further data set is Ero1L. The conditions noted are these: cited from earlier work.

Each structure is given as a SMILES string.

As for `CC1=NN(c2ccc(C)cc2)C(=O)/C1=C/c1ccc(-c2ccc(C(=O)O)cc2)o1` [AN968], the “Activity against Ero1L (derivative screen, Supplementary Fig. 2)” value on human Ero1α was “marginally active”.

Take `[N-]=[N+]=Nc1cccc(-c2ccc(/C=C3/C(=O)N(c4ccc(Cl)c(C(=O)O)c4)N=C3C(F)(F)F)o2)c1` [PB-10, (E)-5-(4-((5-(3-azidophenyl)furan-2-yl)methylene)-5-oxo-3-(trifluoromethyl)-4,5-dihydro-1H-pyrazol-1-yl)-2-chlorobenzoic acid]: the Solubility result in the data set “Solubility observations” is “comparable in solubility to EN460”.

Regarding `O=C(O)c1cc(N2N=C(C(F)(F)F)/C(=C/c3ccc(-c4ccccc4)o3)C2=O)ccc1Cl` [EN460], in the data set with U266 cells [1], the ATF4 level result is on record as “modest increase”, the “full length ATF6 level” value was “reduced levels” and the p-eIF2α level entry is recorded as “robust increase”. Further, in the data set on normal PBMCs, the “Cell death in normal PBMCs” value was “sufficient to induce cell death”. Moreover, the “Apoptosis (Annexin V positive cells)” value with U266 cells [2] was “induces apoptosis”. The “Mode of Ero1L inhibition” value at human Ero1α (increasing substrate PDI with different EN460 concentrations) was “competitive”. Also, at human Ero1α (substrate PDI, with EN460), the Km result is “increased” and the Vmax entry is “largely stated the same”. In addition, the Solubility result in “Solubility observations” was “poor solubility”. Moreover, in “Solubility observations” (limited by poor solubility), the “Reachable concentration in vitro” value was no more than 200 µM. For the same compound, the “Inhibition of the Ero1L enzyme” value in the data set on Ero1L is reported as “low micromolar range”.

As to `CC1=NN(c2ccccc2)C(=O)/C1=C/c1ccc(-c2cccc(Br)c2)o1` [AK968], the “Activity against Ero1L (derivative screen, Supplementary Fig. 2)” value on human Ero1α was “inactive”.

As to `[N-]=[N+]=Nc1ccc(-c2ccc(/C=C3/C(=O)N(c4ccc(Cl)c(C(=O)O)c4)N=C3C(F)(F)F)o2)cc1` [PB-11, (E)-5-(4-((5-(4-azidophenyl)furan-2-yl)methylene)-5-oxo-3-(trifluoromethyl)-4,5-dihydro-1H-pyrazol-1-yl)-2-chlorobenzoic acid], the “Solubility in physiological buffers” value in “Solubility observations” (e.g. PBS pH 7.4) is on record as “less soluble”.
